Data: article PMC4107104 (Hippocampus, 2014)
pIC50: −log10 of the molar value.

Experiments:
recombinant human HDAC 8 = target: T1, recombinant human HDAC 8 (Homo sapiens, UniProt Q9BY41); experiment: HDAC enzyme inhibition assay, HDAC8; assay type: biochemical; details: read-out: In vitro IC50, HD8
T1 sequence (Q9BY41 1-377): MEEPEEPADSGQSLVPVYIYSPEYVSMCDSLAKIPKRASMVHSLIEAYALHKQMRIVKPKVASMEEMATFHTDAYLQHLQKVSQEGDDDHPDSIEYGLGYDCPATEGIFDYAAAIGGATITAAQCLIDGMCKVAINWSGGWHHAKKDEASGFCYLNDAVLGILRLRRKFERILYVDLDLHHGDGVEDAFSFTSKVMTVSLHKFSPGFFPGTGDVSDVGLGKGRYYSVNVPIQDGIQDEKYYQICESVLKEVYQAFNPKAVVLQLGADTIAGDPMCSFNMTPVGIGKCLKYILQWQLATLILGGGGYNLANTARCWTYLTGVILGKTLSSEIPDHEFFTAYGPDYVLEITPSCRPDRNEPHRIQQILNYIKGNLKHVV
Method in brief: (§1)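 Recombinant human enzyme incubated at 37°C for 30 min in HDAC assay buffer with 5 μg BSA and fluorogenic substrate 3 (10 μM). Double-strength developer was then added for 20 min at room temperature, and fluorescence was read at ex 360/em 460 nm. The six-point concentration series was run in duplicate. Activity was taken as (F−Fb)/(Ft−Fb), with no-inhibitor as 100% and no-enzyme as 0%, and IC50 came from a sigmoidal nonlinear fit.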

recombinant human HDAC 3 = recombinant human HDAC 3 (Homo sapiens, UniProt O15379); experiment: HDAC enzyme inhibition assay, HDAC3; assay type: biochemical; details: read-out: In vitro IC50, HD3
Method in brief: as §1

[1] = target: T2, recombinant human HDAC 11 (Homo sapiens, UniProt Q96DB2); experiment: HDAC enzyme inhibition assay, HDAC11; assay type: biochemical; details: read-out: In vitro IC50, HD11
T2 sequence (Q96DB2 1-347): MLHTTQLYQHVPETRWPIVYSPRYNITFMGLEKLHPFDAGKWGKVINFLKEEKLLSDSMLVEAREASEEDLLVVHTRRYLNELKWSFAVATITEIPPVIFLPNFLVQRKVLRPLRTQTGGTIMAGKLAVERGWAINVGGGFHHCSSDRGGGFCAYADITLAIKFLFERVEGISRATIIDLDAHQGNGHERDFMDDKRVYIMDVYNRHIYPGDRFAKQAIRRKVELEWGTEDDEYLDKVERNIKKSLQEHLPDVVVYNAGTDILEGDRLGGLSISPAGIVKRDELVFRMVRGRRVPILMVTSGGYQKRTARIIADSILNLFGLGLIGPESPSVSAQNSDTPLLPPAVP
Method in brief: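 Recombinant human enzyme incubated for 60 min at 37°C in HDAC assay buffer containing 5 μg BSA and substrate 3 at 10 μM. Developer (double strength) was added for 20 min at room temperature, and fluorescence was read at 360/460 nm. Six concentrations were tested in duplicate. Percent activity was normalised between no-inhibitor (100%) and no-enzyme (0%) wells, and IC50 came from sigmoidal nonlinear regression.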

recombinant human HDAC 1 = recombinant human HDAC 1 (Homo sapiens, UniProt Q13547); experiment: HDAC enzyme inhibition assay, HDAC1; assay type: biochemical; details: read-out: In vitro IC50, HD1, NI = no inhibition up to 10 mM tested
Method in brief: as §1

recombinant human HDAC 2 = recombinant human HDAC 2 (Homo sapiens, UniProt Q92769); experiment: HDAC enzyme inhibition assay, HDAC2; assay type: biochemical; details: read-out: In vitro IC50, HD2
Method in brief: as §1

[2] = target: T3, recombinant human HDAC 10 (Homo sapiens, UniProt Q969S8); experiment: HDAC enzyme inhibition assay, HDAC10; assay type: biochemical; details: read-out: In vitro IC50, HD10
T3 sequence (Q969S8 1-669): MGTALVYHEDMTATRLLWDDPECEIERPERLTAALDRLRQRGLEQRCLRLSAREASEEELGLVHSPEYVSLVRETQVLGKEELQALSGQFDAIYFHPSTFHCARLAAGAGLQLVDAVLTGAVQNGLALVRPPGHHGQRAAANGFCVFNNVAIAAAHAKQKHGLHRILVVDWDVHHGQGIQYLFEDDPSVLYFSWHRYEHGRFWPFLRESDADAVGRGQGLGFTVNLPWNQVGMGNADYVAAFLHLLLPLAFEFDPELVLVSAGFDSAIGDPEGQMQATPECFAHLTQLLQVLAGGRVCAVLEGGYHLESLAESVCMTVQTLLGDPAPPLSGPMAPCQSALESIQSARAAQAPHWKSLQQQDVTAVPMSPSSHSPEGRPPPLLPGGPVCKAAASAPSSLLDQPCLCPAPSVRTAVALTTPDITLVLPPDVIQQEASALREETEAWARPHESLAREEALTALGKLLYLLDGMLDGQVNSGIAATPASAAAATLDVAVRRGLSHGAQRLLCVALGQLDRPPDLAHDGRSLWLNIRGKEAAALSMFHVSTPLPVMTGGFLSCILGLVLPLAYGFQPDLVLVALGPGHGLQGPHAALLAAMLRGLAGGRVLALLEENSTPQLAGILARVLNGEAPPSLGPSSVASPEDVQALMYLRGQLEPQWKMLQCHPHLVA
Method in brief: as §1

[3] = tested on: hippocampal histone H3 and H4 acetylation; experiment: Brain/hippocampal histone acetylation after i.p. injection; assay type: in vivo, Long-Evans rats
contextual fear memory = experiment: Contextual fear conditioning, 24 hr retention; assay type: in vivo, Long-Evans rats; details: 1.2 g/kg i.p. 1 hr prior to CFC training

Chain of recombinant human HDAC 1 (Q13547 whole entry): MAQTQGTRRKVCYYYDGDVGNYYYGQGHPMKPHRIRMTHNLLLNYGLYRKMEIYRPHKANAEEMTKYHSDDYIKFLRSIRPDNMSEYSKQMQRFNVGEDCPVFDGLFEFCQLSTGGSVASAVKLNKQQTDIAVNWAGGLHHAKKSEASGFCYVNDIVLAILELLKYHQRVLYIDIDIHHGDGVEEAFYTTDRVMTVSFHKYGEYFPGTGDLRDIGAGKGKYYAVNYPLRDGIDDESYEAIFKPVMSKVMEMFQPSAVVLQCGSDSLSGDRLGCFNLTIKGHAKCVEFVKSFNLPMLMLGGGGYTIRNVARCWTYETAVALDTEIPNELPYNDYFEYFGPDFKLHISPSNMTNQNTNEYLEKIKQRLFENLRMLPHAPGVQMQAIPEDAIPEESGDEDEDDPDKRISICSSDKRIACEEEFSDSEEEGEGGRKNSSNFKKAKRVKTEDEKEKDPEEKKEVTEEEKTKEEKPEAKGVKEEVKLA
Chain of recombinant human HDAC 3 (O15379 whole entry): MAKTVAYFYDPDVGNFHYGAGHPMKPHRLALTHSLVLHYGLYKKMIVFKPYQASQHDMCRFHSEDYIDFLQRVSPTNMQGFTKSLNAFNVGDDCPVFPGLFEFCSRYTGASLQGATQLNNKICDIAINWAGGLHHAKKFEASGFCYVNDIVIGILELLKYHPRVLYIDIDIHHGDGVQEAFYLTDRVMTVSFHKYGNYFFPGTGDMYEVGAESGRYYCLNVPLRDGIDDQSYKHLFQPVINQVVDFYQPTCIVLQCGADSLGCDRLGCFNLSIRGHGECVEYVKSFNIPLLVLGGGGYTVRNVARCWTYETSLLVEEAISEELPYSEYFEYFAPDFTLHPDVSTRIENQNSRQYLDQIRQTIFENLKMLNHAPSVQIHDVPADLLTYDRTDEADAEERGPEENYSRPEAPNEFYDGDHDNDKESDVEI
Chain of recombinant human HDAC 3 (Q9Y618 395-489 partner limits assumed): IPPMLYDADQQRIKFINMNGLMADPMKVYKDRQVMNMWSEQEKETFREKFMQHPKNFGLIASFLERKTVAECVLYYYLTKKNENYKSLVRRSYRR
Chain of recombinant human HDAC 2 (Q92769 whole entry): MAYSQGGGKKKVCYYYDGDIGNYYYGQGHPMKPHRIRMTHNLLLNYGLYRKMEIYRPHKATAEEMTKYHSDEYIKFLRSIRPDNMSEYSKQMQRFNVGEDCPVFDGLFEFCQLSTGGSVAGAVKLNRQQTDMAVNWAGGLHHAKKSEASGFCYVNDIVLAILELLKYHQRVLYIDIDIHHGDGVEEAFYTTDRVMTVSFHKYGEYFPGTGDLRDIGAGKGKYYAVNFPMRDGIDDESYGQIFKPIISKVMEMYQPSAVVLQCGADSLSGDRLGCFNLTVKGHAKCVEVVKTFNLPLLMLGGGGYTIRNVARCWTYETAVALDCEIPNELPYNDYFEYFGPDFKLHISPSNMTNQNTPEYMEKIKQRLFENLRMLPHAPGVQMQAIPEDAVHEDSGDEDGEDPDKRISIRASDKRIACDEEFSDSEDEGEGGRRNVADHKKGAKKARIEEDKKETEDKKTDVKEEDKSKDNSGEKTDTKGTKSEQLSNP

Compound: CCCC(=O)[O-].[Na+] [NaB, sodium butyrate]
- pIC50 (recombinant human HDAC 8): 3.21
- pIC50 (recombinant human HDAC 3): 3.90
- pIC50 [1]: 3.25
- pIC50 (recombinant human HDAC 1): 3.48
- pIC50 (recombinant human HDAC 2): 3.93
- pIC50 [2]: 3.27
- histone H3 and H4 acetylation in whole hippocampus, 30 min ([3]; 30 min after 1.2 g/kg i.p.): increasing at 30 min relative to vehicle
- histone H3 and H4 acetylation in whole hippocampus, 60 min ([3]; 60 min after 1.2 g/kg i.p.): returning to baseline levels
- mean freezing at 24 hr retention test (contextual fear memory): 12.73 s
- retention of contextual fear memory at 24 hr (contextual fear memory): failed to enhance retention
